Measured values published in ChEMBL document CHEMBL1125826, “Synthesis and biological activity of 5-amino- and 5-hydroxyquinolones, and the overwhelming influence of the remote N1-substituent in determining the structure-activity relationship” (1991).
≈ marks a conversion by molar mass, not a printed value.

Key:
Assay type in all cases: functional
Escherichia coli = assay: Antibacterial activity was determined against gram negative organism, Escherichia coli vogel; conditions: Escherichia coli; read-out: MIC
How it was run: (§1)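 MIC (µg/mL) by standard microtitration against a panel of 10 Gram-positive and Gram-negative organisms; values averaged from multiple experiments.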

Enterococcus faecalis = assay: Antibacterial activity was determined against gram positive organism, Streptococcus faecalis MGH-2; conditions: Enterococcus faecalis; read-out: MIC; how it was run: as §1
Staphylococcus aureus [1] = assay: Antibacterial activity was determined against gram positive organism, Staphylococcus aureus H228; conditions: Staphylococcus aureus; read-out: MIC; how it was run: as §1
Bacteria [2] = assay: Antibacterial activity was determined against gram negative organism, Providencia rettgeri. M1771; conditions: Bacteria; read-out: MIC; how it was run: as §1
Staphylococcus aureus [3] = assay: Antibacterial activity was determined against gram positive organism, Staphylococcus aureus UC76; how it was run: as §1
Pseudomonas aeruginosa = assay: Antibacterial activity was determined against gram negative organism, Pseudomonas aeruginosa UI-18; conditions: Pseudomonas aeruginosa; read-out: MIC; how it was run: as §1
Klebsiella pneumoniae = assay: Antibacterial activity was determined against gram negative organism, Klebsiella pneumoniae MGH-2; conditions: Klebsiella pneumoniae; read-out: MIC; how it was run: as §1
[4] = target: DNA gyrase (Escherichia coli) (UniProt P0AES6+P0AES4); assay: Minimum inhibitory concentration against Escherichia coli DNA-gyrase in supercoiling assay
Enterobacter cloacae = assay: Antibacterial activity was determined against gram negative organism, Enterobacter cloacae MA2646; conditions: Enterobacter cloacae; read-out: MIC
Bacteria [5] = assay: MIC ratio measured as the mean MICs of gram-negative bacteria
How it was run: (§2)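 Geometric mean of the microtitration MICs (µg/mL) over the Gram-negative organisms, and separately over the Gram-positive organisms, of the 10-strain panel; individual MICs averaged from multiple experiments.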

Streptococcus pyogenes = assay: Antibacterial activity was determined against gram positive organism, Streptococcus pyogenes C203; conditions: Streptococcus pyogenes; read-out: MIC; how it was run: as §1
Bacteria [6] = assay: MIC ratio measured as the mean MICs of gram-positive bacteria; how it was run: as §2
Streptococcus pneumoniae = assay: Antibacterial activity was determined against gram positive organism, Streptococcus pneumoniae SV-1; conditions: Streptococcus pneumoniae; read-out: MIC; how it was run: as §1
[7] = Staphylococcus aureus, read-out: MIC

SMILES	MIC (Escherichia coli) [µg/mL]	MIC (Enterococcus faecalis) [µg/mL]	MIC (Staphylococcus aureus [1]) [µg/mL]	MIC (Bacteria [2]) [µg/mL]	MIC (Staphylococcus aureus [3]; [7]) [µg/mL]	MIC (Pseudomonas aeruginosa) [µg/mL]	MIC (Klebsiella pneumoniae) [µg/mL]	MIC [4] [µg/mL]	MIC (Enterobacter cloacae) [µg/mL]	Geometric mean MIC over Gram-negative bacteria (µg/mL) (Bacteria [5])	MIC (Streptococcus pyogenes) [µg/mL]	Geometric mean MIC over Gram-positive bacteria (µg/mL) (Bacteria [6])	MIC (Streptococcus pneumoniae) [µg/mL]	MIC (Staphylococcus aureus [3]) [µg/mL]	Ratio (Bacteria [6])
CCn1cc(C(=O)O)c(=O)c2c(N)c(F)c(N3CCNCC3)c(F)c21	0.1 (≈ 0.284 µM)	1.6 (≈ 4.54 µM)	1.6 (≈ 4.54 µM)	0.4 (≈ 1.14 µM)	0.2 (≈ 0.568 µM)	0.8 (≈ 2.27 µM)	0.2 (≈ 0.568 µM)	2.5 (≈ 7.1 µM)	0.2 (≈ 0.568 µM)	0.26	3.1 (≈ 8.8 µM)	1.15	1.6 (≈ 4.54 µM)	–	–
CCNCC1CCN(c2c(F)cc3c(=O)c(C(=O)O)cn(CC)c3c2F)C1 (configuration not stated) [MERAFLOXACIN]	0.1 (≈ 0.264 µM)	0.1 (≈ 0.264 µM)	0.1 (≈ 0.264 µM)	0.4 (≈ 1.05 µM)	–	1.6 (≈ 4.22 µM)	0.2 (≈ 0.527 µM)	2.5 (≈ 6.59 µM)	0.1 (≈ 0.264 µM)	0.26	0.1 (≈ 0.264 µM)	–	0.1 (≈ 0.264 µM)	0.05 (≈ 0.132 µM)	0.087
NC1CCN(c2c(F)cc3c(=O)c(C(=O)O)cn(C4CC4)c3c2Cl)C1 (stereo in doubt; 1f-4)	–	–	–	–	–	–	–	0.25 (≈ 0.683 µM)	–	0.057	–	–	–	–	–
CCn1cc(C(=O)O)c(=O)c2c(N)c(F)c(N3CCNC(C)C3)c(F)c21 (configuration not stated)	0.2 (≈ 0.546 µM)	3.1 (≈ 8.46 µM)	1.6 (≈ 4.37 µM)	1.6 (≈ 4.37 µM)	0.4 (≈ 1.09 µM)	3.1 (≈ 8.46 µM)	0.4 (≈ 1.09 µM)	7.5 (≈ 20.5 µM)	0.2 (≈ 0.546 µM)	0.6	6.3 (≈ 17.2 µM)	2.07	3.1 (≈ 8.46 µM)	–	–
CCn1cc(C(=O)O)c(=O)c2cc(F)c(N3CCC(N)C3)cc21 (configuration not stated)	0.1 (≈ 0.313 µM)	0.8 (≈ 2.51 µM)	0.8 (≈ 2.51 µM)	0.2 (≈ 0.626 µM)	–	0.8 (≈ 2.51 µM)	0.2 (≈ 0.626 µM)	2.5 (≈ 7.83 µM)	0.1 (≈ 0.313 µM)	0.13	0.4 (≈ 1.25 µM)	0.4	0.4 (≈ 1.25 µM)	0.1 (≈ 0.313 µM)	–
CCn1cc(C(=O)O)c(=O)c2c(O)c(F)c(N3CCNC(C)C3)c(F)c21 (configuration not stated)	0.4 (≈ 1.09 µM)	12.5 (≈ 34 µM)	6.3 (≈ 17.1 µM)	1.6 (≈ 4.36 µM)	1.6 (≈ 4.36 µM)	12.5 (≈ 34 µM)	0.8 (≈ 2.18 µM)	5 (≈ 13.6 µM)	0.4 (≈ 1.09 µM)	–	12.5 (≈ 34 µM)	–	12.5 (≈ 34 µM)	–	–
CCn1cc(C(=O)O)c(=O)c2cc(F)c(N3CC(C)NC(C)C3)c(F)c21 (configuration not stated)	0.2 (≈ 0.547 µM)	6.3 (≈ 17.2 µM)	1.6 (≈ 4.38 µM)	1.6 (≈ 4.38 µM)	–	12.5 (≈ 34.2 µM)	0.4 (≈ 1.09 µM)	3.8 (≈ 10.4 µM)	0.2 (≈ 0.547 µM)	0.79	6.3 (≈ 17.2 µM)	3.17	6.3 (≈ 17.2 µM)	0.8 (≈ 2.19 µM)	–
CCn1cc(C(=O)O)c(=O)c2c(N)c(F)c(N3CCNCC3)cc21	0.2 (≈ 0.598 µM)	0.2 (≈ 0.598 µM)	0.4 (≈ 1.2 µM)	1.6 (≈ 4.79 µM)	0.05 (≈ 0.15 µM)	3.1 (≈ 9.27 µM)	0.4 (≈ 1.2 µM)	2.5 (≈ 7.48 µM)	0.2 (≈ 0.598 µM)	0.6	0.05 (≈ 0.15 µM)	0.11	0.1 (≈ 0.299 µM)	–	–
CCNCC1CCN(c2c(F)cc3c(=O)c(C(=O)O)cn(CC)c3c2Cl)C1 (configuration not stated)	0.2 (≈ 0.505 µM)	0.1 (≈ 0.253 µM)	0.1 (≈ 0.253 µM)	0.8 (≈ 2.02 µM)	–	12.5 (≈ 31.6 µM)	0.4 (≈ 1.01 µM)	2.5 (≈ 6.32 µM)	0.2 (≈ 0.505 µM)	0.69	0.05 (≈ 0.126 µM)	0.057	0.05 (≈ 0.126 µM)	0.025 (≈ 0.0632 µM)	–
CCn1cc(C(=O)O)c(=O)c2cc(F)c(N3CC(C)NC(C)C3)c(Cl)c21 (configuration not stated)	1.6 (≈ 4.19 µM)	12.5 (≈ 32.7 µM)	3.1 (≈ 8.12 µM)	6.3 (≈ 16.5 µM)	–	12.5 (≈ 32.7 µM)	3.1 (≈ 8.12 µM)	5 (≈ 13.1 µM)	3.1 (≈ 8.12 µM)	4.14	12.5 (≈ 32.7 µM)	6.27	12.5 (≈ 32.7 µM)	1.6 (≈ 4.19 µM)	–
CCn1cc(C(=O)O)c(=O)c2c(O)c(F)c(N3CCC(N)C3)c(F)c21 (configuration not stated)	0.2 (≈ 0.566 µM)	3.1 (≈ 8.77 µM)	1.6 (≈ 4.53 µM)	0.4 (≈ 1.13 µM)	0.2 (≈ 0.566 µM)	0.8 (≈ 2.26 µM)	0.4 (≈ 1.13 µM)	2.5 (≈ 7.08 µM)	0.2 (≈ 0.566 µM)	0.35	1.6 (≈ 4.53 µM)	1.2	1.6 (≈ 4.53 µM)	–	–
CCn1cc(C(=O)O)c(=O)c2c(N)c(F)c(N3CCNCC3)c(Cl)c21	0.2 (≈ 0.542 µM)	6.3 (≈ 17.1 µM)	3.1 (≈ 8.41 µM)	1.6 (≈ 4.34 µM)	0.4 (≈ 1.08 µM)	6.3 (≈ 17.1 µM)	0.4 (≈ 1.08 µM)	5 (≈ 13.6 µM)	0.4 (≈ 1.08 µM)	0.79	3.1 (≈ 8.41 µM)	2.37	3.1 (≈ 8.41 µM)	–	–
CCn1cc(C(=O)O)c(=O)c2cc(F)c(N3CCNC(C)C3)c(Cl)c21 (configuration not stated)	0.2 (≈ 0.544 µM)	3.1 (≈ 8.43 µM)	1.6 (≈ 4.35 µM)	0.8 (≈ 2.18 µM)	–	6.3 (≈ 17.1 µM)	0.4 (≈ 1.09 µM)	5 (≈ 13.6 µM)	0.2 (≈ 0.544 µM)	0.6	3.1 (≈ 8.43 µM)	1.8	3.1 (≈ 8.43 µM)	0.4 (≈ 1.09 µM)	–
CCn1cc(C(=O)O)c(=O)c2c(N)c(F)c(N3CC(C)NC(C)C3)c(Cl)c21 (configuration not stated)	1.6 (≈ 4.03 µM)	12.5 (≈ 31.5 µM)	3.1 (≈ 7.81 µM)	6.3 (≈ 15.9 µM)	1.6 (≈ 4.03 µM)	12.5 (≈ 31.5 µM)	6.3 (≈ 15.9 µM)	7.5 (≈ 18.9 µM)	1.6 (≈ 4.03 µM)	4.18	25 (≈ 63 µM)	8.27	25 (≈ 63 µM)	–	–
CCNCC1CCN(c2c(F)c(O)c3c(=O)c(C(=O)O)cn(CC)c3c2F)C1 (configuration not stated)	0.4 (≈ 1.01 µM)	0.4 (≈ 1.01 µM)	0.4 (≈ 1.01 µM)	3.1 (≈ 7.84 µM)	0.05 (≈ 0.126 µM)	12.5 (≈ 31.6 µM)	0.8 (≈ 2.02 µM)	2.5 (≈ 6.32 µM)	0.4 (≈ 1.01 µM)	1.38	0.2 (≈ 0.506 µM)	0.2	0.2 (≈ 0.506 µM)	–	–
CCNCC1CCN(c2cc3c(cc2F)c(=O)c(C(=O)O)cn3CC)C1 (configuration not stated)	0.1 (≈ 0.277 µM)	0.2 (≈ 0.553 µM)	0.2 (≈ 0.553 µM)	1.6 (≈ 4.43 µM)	–	3.1 (≈ 8.58 µM)	0.4 (≈ 1.11 µM)	2.5 (≈ 6.92 µM)	0.4 (≈ 1.11 µM)	0.6	0.1 (≈ 0.277 µM)	0.15	0.2 (≈ 0.553 µM)	0.1 (≈ 0.277 µM)	–
CCn1cc(C(=O)O)c(=O)c2cc(F)c(N3CCC(N)C3)c(Cl)c21 (configuration not stated)	0.05 (≈ 0.141 µM)	0.4 (≈ 1.13 µM)	0.4 (≈ 1.13 µM)	0.2 (≈ 0.565 µM)	–	0.8 (≈ 2.26 µM)	0.1 (≈ 0.283 µM)	2.5 (≈ 7.07 µM)	0.05 (≈ 0.141 µM)	0.13	0.4 (≈ 1.13 µM)	0.3	0.4 (≈ 1.13 µM)	0.1 (≈ 0.283 µM)	–
NC1CCN(c2c(F)cc3c(=O)c(C(=O)O)cn(C4CC4)c3c2Cl)C1 (stereo in doubt; 1h-4)	–	–	–	–	–	–	–	0.5 (≈ 1.37 µM)	–	0.029	–	–	–	–	–
CCNCC1CCN(c2cc3c(c(N)c2F)c(=O)c(C(=O)O)cn3CC)C1 (configuration not stated)	0.8 (≈ 2.13 µM)	0.8 (≈ 2.13 µM)	0.8 (≈ 2.13 µM)	12.5 (≈ 33.2 µM)	0.1 (≈ 0.266 µM)	25 (≈ 66.4 µM)	3.1 (≈ 8.24 µM)	7.5 (≈ 19.9 µM)	1.6 (≈ 4.25 µM)	4.15	0.8 (≈ 2.13 µM)	0.46	0.4 (≈ 1.06 µM)	–	–
CCNCC1CCN(c2c(F)c(N)c3c(=O)c(C(=O)O)cn(CC)c3c2F)C1 (configuration not stated)	0.2 (≈ 0.507 µM)	0.2 (≈ 0.507 µM)	0.2 (≈ 0.507 µM)	1.6 (≈ 4.06 µM)	0.1 (≈ 0.254 µM)	6.3 (≈ 16 µM)	1.6 (≈ 4.06 µM)	3.8 (≈ 9.63 µM)	0.4 (≈ 1.01 µM)	1.05	0.2 (≈ 0.507 µM)	0.17	0.2 (≈ 0.507 µM)	–	–
O=C(O)c1cn(C2CC2)c2c(F)c(N3CCNCC3)c(F)c(O)c2c1=O	0.05 (≈ 0.137 µM)	1.6 (≈ 4.38 µM)	1.6 (≈ 4.38 µM)	0.2 (≈ 0.547 µM)	0.2 (≈ 0.547 µM)	0.8 (≈ 2.19 µM)	0.2 (≈ 0.547 µM)	0.5 (≈ 1.37 µM)	0.1 (≈ 0.274 µM)	0.17	1.6 (≈ 4.38 µM)	1.06	1.6 (≈ 4.38 µM)	–	–
CCn1cc(C(=O)O)c(=O)c2cc(F)c(N3CCNC(C)C3)cc21 (configuration not stated)	0.1 (≈ 0.3 µM)	1.6 (≈ 4.8 µM)	1.6 (≈ 4.8 µM)	0.2 (≈ 0.6 µM)	–	1.6 (≈ 4.8 µM)	0.2 (≈ 0.6 µM)	2.5 (≈ 7.5 µM)	0.1 (≈ 0.3 µM)	0.23	1.6 (≈ 4.8 µM)	1.05	1.6 (≈ 4.8 µM)	0.2 (≈ 0.6 µM)	–
